Key:
[1] = Plasma concentration in po dosed Sprague-Dawley rat after 12 hrs; assay type: ADME, organism-based
[2] = AUC in iv dosed Sprague-Dawley rat; assay type: ADME, organism-based; conditions: plasma
[3] = AUC in po dosed Sprague-Dawley rat; assay type: ADME, organism-based; conditions: plasma
[4] = Oral bioavailability in Sprague-Dawley rat; assay type: ADME, organism-based; conditions: in vivo
[5] = Inhibition of VLA-4 (unknown origin) binding to VCAM-1 in human Jurkat TM cells after 30 mins by fibronectin mediated cell adhesion assay; assay type: cell-based
Method in brief: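 Calcein-labelled Jurkat TM cells (10^5/well) in Hepes 20 mM, NaCl 140 mM, CaCl2 1 mM, MgCl2 1 mM, 0.3% BSA with activating anti-α4 TS2/16. Cells were preincubated 30 min on wet ice with anti-α5 (5 µg/ml) and a compound dose–response, then bound 35 min at 37 °C, 5% CO2 to human plasma fibronectin-coated wells. Wells were washed 3× and read by fluorescence to give IC50.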

[6] = Plasma concentration in po dosed Sprague-Dawley rat after 6 hrs; assay type: ADME, organism-based

Compound	concentration at 12 h [1] [ng/mL]	AUC [2] [ng·h/mL]	AUC [3] [ng·h/mL]	bioavailability [4] [%]	IC50 [5] [nM]	concentration at 6 h [6] [ng/mL]
CCN(CC)c1ncc(N(C)S(=O)(=O)c2ccc(Cl)cc2)c(N[C@@H](Cc2ccc(OC(=O)N3CCCC3)cc2)C(=O)O)n1	330	153000	51000	33	19	–
CCN(CC)c1ncc(N(C)S(=O)(=O)c2ccc(C)cc2)c(N[C@@H](Cc2ccc(OC(=O)N3CCCC3)cc2)C(=O)O)n1	450	173000	74000	43	6	–
CCN(CC)c1ncc(N(CC)S(=O)(=O)c2ccc(Cl)cc2)c(N[C@@H](Cc2ccc(OC(=O)N(C)C)cc2)C(=O)O)n1	12	17000	5100	33	7	–
CCN(CC)c1ncc(N(C)S(=O)(=O)c2ccc(C)cc2)c(N[C@@H](Cc2ccc(OC(=O)N(C)C)cc2)C(=O)O)n1	–	41000	6000	15	2	100
CCN(CC)c1ncc(N(C)S(=O)(=O)c2ccc(Cl)cc2)c(N[C@@H](Cc2ccc(OC(=O)N(C)C)cc2)C(=O)O)n1	130	32000	23000	73	3	–
CCN(CC)c1ncc(N(C(C)C)S(=O)(=O)c2ccc(F)cc2)c(N[C@@H](Cc2ccc(OC(=O)N(C)C)cc2)C(=O)O)n1	–	–	–	–	5	–

Second part, led by results:

concentration at 12 h [1] [ng/mL]	AUC [2] [ng·h/mL]	AUC [3] [ng·h/mL]	bioavailability [4] [%]	IC50 [5] [nM]	Compound	concentration at 6 h [6] [ng/mL]
100	110000	34000	31	17	CCN(CC)c1ncc(N(CC)S(=O)(=O)c2ccc(Cl)cc2)c(N[C@@H](Cc2ccc(OC(=O)N3CCCC3)cc2)C(=O)O)n1	–
120	126000	42000	33	13	C#CCN(c1cnc(N(CC)CC)nc1N[C@@H](Cc1ccc(OC(=O)N2CCCC2)cc1)C(=O)O)S(=O)(=O)c1ccc(F)cc1F	–
180	111000	51000	46	1	CCN(CC)c1ncc(N(CC)S(=O)(=O)c2ccc(F)cc2)c(N[C@@H](Cc2ccc(OC(=O)N3CCCC3)cc2)C(=O)O)n1	–
50	83000	28000	34	9	CCN(CC)c1ncc(N(CC)S(=O)(=O)c2ccc(F)cc2F)c(N[C@@H](Cc2ccc(OC(=O)N3CCCC3)cc2)C(=O)O)n1	–

From ChEMBL document CHEMBL2380222, “Arylsulfonamide pyrimidines as VLA-4 antagonists” (Bioorg Med Chem Lett, 2013)
